# Activity calls are given as the source filed them. No cut-off for these calls is given here.
# Experiments:
# K562 = test: Cytotoxicity against human K562 cells assessed as cell growth inhibition after 24 hrs by MTT assay; type: functional, cell-based; conditions: K562, 24 h
# Method in brief: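 Cells seeded 24 h in RPMI 1640 + 10% FBS. RWPE-1 was kept in K-SFM with bovine pituitary extract and EGF. Cells then exposed to compounds for 24 h at 37 °C, 5% CO2, with DMSO vehicle and docetaxel as positive control. MTT added for 4 h, absorbance read at 570 nm. Triplicate runs, IC50 reported as mean of three experiments.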
# PC-3 [1] = test: Induction of cell cycle arrest in human PC3 cells assessed as accumulation in S phase at 0.5 uM after 24 hrs by […]propidium iodide based flow cytometric analysis (reference value: 21 to 31.6 %); type: functional
# PC-3 [2] = test: Induction of cell cycle arrest in human PC3 cells assessed as accumulation in G0/G1 phase at 2 uM after 24 hrs by […]propidium iodide based flow cytometric analysis (reference value: 43.5 to 62.5 %); type: functional
# PC-3 [3] = test: Induction of vacuolization in human PC3 cells in presence of AcT-D after 24 hrs by phase-contrast microscopic analysis; type: functional, cell-based
# Method in brief: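 PC3 cells pretreated with 10 μM actinomycin D or 5 μM cycloheximide, then treated with agent for 24 h. Vacuolization imaged by phase-contrast microscopy; viability by MTT.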
# PC-3 [4] = test: Induction of cell cycle arrest in human PC3 cells assessed as accumulation in G0/G1 phase at 0.5 uM after 24 hrs by […]propidium iodide based flow cytometric analysis (reference value: 43.5 to 62.5 %); type: functional
# PC-3 [5] = test: Induction of autophagy in human PC3 cells assessed as upregulation of LC3 expression after 24 hrs by Western blot analysis; type: functional, cell-based
# Method in brief: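 PC3 cells in RPMI 1640 with 10% FBS, treated at 50−70% confluence for a time course up to 24 h; DMSO vehicle control. Lysed in RIPA buffer; 40 μg protein run on SDS-PAGE, transferred to nitrocellulose, primary antibody overnight at 4 °C, HRP secondary 45 min, ECL detection. GAPDH or β-actin loading control.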
# PC-3 [6] = test: Growth inhibition of human PC3 cells at IC30 in presence of […] by MTT assay; type: functional
# [7] = biological target: T1, Eukaryotic translation initiation factor 2-alpha kinase 3 (Homo sapiens) (UniProt Q9NZJ5); test: Activation of PERK phosphorylation in human PC3 cells after 24 hrs by Western blot analysis; type: cell-based
# T1 sequence (whole entry): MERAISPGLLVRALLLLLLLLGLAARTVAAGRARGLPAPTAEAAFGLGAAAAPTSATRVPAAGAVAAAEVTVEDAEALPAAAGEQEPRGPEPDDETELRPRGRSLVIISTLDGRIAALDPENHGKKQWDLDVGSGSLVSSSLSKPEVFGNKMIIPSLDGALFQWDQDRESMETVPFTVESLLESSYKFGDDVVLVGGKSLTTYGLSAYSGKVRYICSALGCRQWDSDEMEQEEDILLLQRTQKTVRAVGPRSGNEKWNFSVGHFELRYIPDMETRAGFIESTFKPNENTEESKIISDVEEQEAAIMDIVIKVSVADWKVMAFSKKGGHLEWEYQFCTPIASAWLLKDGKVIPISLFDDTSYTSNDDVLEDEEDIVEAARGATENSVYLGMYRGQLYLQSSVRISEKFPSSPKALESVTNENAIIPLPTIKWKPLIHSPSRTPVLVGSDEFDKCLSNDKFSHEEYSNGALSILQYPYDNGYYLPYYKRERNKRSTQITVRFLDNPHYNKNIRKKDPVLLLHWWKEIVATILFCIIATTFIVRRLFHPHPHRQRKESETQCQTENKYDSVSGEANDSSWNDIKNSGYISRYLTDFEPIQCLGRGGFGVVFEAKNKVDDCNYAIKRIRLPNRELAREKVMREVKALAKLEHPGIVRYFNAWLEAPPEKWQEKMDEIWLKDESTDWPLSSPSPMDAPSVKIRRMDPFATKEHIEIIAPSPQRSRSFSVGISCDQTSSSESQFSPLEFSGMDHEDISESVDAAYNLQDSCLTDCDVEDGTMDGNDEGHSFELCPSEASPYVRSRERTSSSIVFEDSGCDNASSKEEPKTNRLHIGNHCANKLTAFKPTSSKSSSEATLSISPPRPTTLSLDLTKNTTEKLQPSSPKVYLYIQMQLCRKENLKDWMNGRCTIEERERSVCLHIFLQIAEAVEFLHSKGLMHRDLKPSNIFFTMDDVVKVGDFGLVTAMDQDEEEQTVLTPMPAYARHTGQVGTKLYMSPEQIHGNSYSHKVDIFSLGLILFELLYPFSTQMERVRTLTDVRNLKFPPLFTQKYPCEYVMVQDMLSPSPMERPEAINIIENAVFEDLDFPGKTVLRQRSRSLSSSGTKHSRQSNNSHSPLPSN
# Method in brief: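 PC3 cells in RPMI 1640 with 10% FBS, treated with compound for timed intervals. DMSO vehicle control. Lysis in RIPA buffer, 40 μg protein per lane on SDS-PAGE, transfer to nitrocellulose. Primary antibodies overnight at 4 °C, HRP-secondary 45 min, ECL detection. GAPDH or β-actin used as loading control.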
# PC-3 [8] = test: Induction of fusion of autophagosomes with lysosomes in human PC3 cells transfected with mRFP-GFP-LC3 at 1 uM after 8 hrs by fluorescence microscopic analysis; type: functional, cell-based
# Method in brief: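 PC3 cells transfected with an mRFP-GFP-LC3 reporter plasmid, then treated 8 h with 1 μM test agent or 0.5 μM rapamycin (autophagy inducer). Imaged by confocal fluorescence microscopy: yellow puncta (overlapping red/green) scored as autophagosomes, red-only puncta as autolysosomes, since GFP is quenched in acidic lysosomes.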
# PC-3M = test: Antiproliferation activity against human PC3M-lluc-C6 cells xenografted in athymic Balb/c mouse assessed as decrease in cell viability at 15 mg/kg, ip administered every 2 days for 18 days by H and E staining based microscopic analysis; type: functional, organism-based
# Method in brief: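 Male BALB/c-nu mice, 6 weeks old, each given 5 × 10^6 PC3M-luc-C6 cells subcutaneously in the right anterior flank. At ~0.1 cm3 tumor, groups of n = 5 received 15 mg/kg i.p. every 2 days. Docetaxel 15 mg/kg was the positive control. Tumor tissue stained with H&E or anti-Ki67 (1:500) overnight at 4 °C, HRP/DAB, hematoxylin counterstain, examined by microscopy.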
# PC-3 [9] = test: Induction of apoptosis in human in human PC3 cells assessed as reduction in cell viability in presence of pan-caspase inhibitor Z-VAD-fmk by MTT assay; type: functional, cell-based
# Method in brief: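 PC3 cells pretreated with Z-VAD-fmk (10 μM) or Ac-DEVD-CHO (50 μM) before compound exposure. Viability read by MTT at 570 nm. Significance tested against control by Student's t test.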
# PC-3 [10] = test: Induction of endoplasmic reticulum derived cytoplasmic vacuole formation in human PC3 cells after 4 to 8 hrs by ER-tracker staining based fluorescence microscopy; type: functional, cell-based
# Method in brief: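 PC3 cells incubated with vehicle or agent for 0, 4 or 8 h. They were then stained at 37 °C for 15 min with ER-Tracker (1:3000) plus 10 μg/mL Hoechst 33342, washed with PBS and imaged by fluorescence/confocal microscopy.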
structure (smiles),measurement,setting,value
Cc1cc(C)cc(COc2cc3c(cc2OCc2cc(C)cc(C)c2)[C@@H]2C[C@H](O)C[C@@H](C)N2CC3)c1 (racemic),IC50,K562,1440 nM
same,Activity,PC-3 [1],16.1 - 21.3%
same,Activity,PC-3 [2],80.2 - 81.4%
same,Activity,PC-3 [3],inactive
same,Activity,PC-3 [4],63.8 - 70.2%
same,Activity,PC-3 [5],Active
same,growth inhibition (GI),PC-3 [6],54%
same,Activity,[7],Active
same,Activity,PC-3 [8],inactive
same,Activity,PC-3M,Active
same,Activity,PC-3 [9],inactive
same,Activity,PC-3 [10],Active

# Source: ChEMBL document CHEMBL4425094, “Novel Benzo[a]quinolizidine Analogs Induce Cancer Cell Death through Paraptosis and Apoptosis” (J Med Chem, 2016)
